Source: ChEMBL document CHEMBL2034880, “Synthesis and biological evaluation of pyrimidine-based dual inhibitors of human epidermal growth factor receptor 1 (HER-1) and HER-2 tyrosine kinases” (J Med Chem, 2012)
Blank lines part the entries; values can stand above or below the compound they belong to.

Key:
[1] = Half life in human liver microsomes at 5 uM; conditions: liver microsomes
[2] = Half life in rat liver microsomes at 5 uM; conditions: liver microsomes
[3] = Half life in dog liver microsomes at 5 uM; conditions: liver microsomes
SK-BR-3 = assay: Cytotoxicity against human SKBR3 cells overexpressing HER-2 gene after 72 hrs by SRB assay; format: functional, cell-based; conditions: SK-BR-3, 72 h
Outline: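 A431 and SK-Br3 cells grown in DMEM (4.5 g/L glucose, 1.5 g/L sodium bicarbonate) with 10% FBS at 37 °C, humidified 5% CO2. Proliferation/growth inhibition IC50 values are means of three independent experiments, each run in duplicate.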

[4] = Half life in mouse liver microsomes at 5 uM; conditions: liver microsomes
[5] = target: Receptor tyrosine-protein kinase erbB-2 (Homo sapiens, UniProt P04626); assay: Inhibition of HER2 preincubated for 10 mins followed by incubation for 30 mins by fluorescence polarization assay
[6] = target: Receptor tyrosine-protein kinase erbB-4 (Homo sapiens, UniProt Q15303); assay: Inhibition of HER4 preincubated for 10 mins followed by incubation for 30 mins by fluorescence polarization assay
[7] = target: Tyrosine-protein kinase ABL1 (Homo sapiens, UniProt P00519); assay: Inhibition of Abl
[8] = target: 5'-AMP-activated protein kinase catalytic subunit alpha-1 (Homo sapiens, UniProt Q13131); assay: Inhibition of AMPKalpha1
Aurora kinase A = Aurora kinase A (Homo sapiens, UniProt O14965); assay: Inhibition of Aurora A
[9] = target: Cyclin-dependent kinase 1/cyclin B1 (Homo sapiens, UniProt P06493); assay: Inhibition of CDK1/cyclin B; format: protein-complex assay
[10] = target: Mast/stem cell growth factor receptor Kit (Homo sapiens, UniProt P10721); assay: Inhibition of cKIT
Focal adhesion kinase 1 = Focal adhesion kinase 1 (Homo sapiens, UniProt Q05397); assay: Inhibition of FAK
[11] = target: Fibroblast growth factor receptor 1 (Homo sapiens, UniProt P11362); assay: Inhibition of FGFR1
[12] = target: Vascular endothelial growth factor receptor 1 (Homo sapiens, UniProt P17948); assay: Inhibition of Flt1
[13] = target: Receptor-type tyrosine-protein kinase FLT3 (Homo sapiens, UniProt P36888); assay: Inhibition of Flt3
[14] = target: Insulin-like growth factor 1 receptor (Homo sapiens, UniProt P08069); assay: Inhibition of IGF-1R
Insulin receptor = Insulin receptor (Homo sapiens, UniProt P06213); assay: Inhibition of IR
[15] = target: Tyrosine-protein kinase JAK2 (Homo sapiens, UniProt O60674); assay: Inhibition of JAK2
[16] = target: Serine/threonine-protein kinase STK11 (Homo sapiens, UniProt Q15831); assay: Inhibition of LKB1
[17] = target: Dual specificity mitogen-activated protein kinase kinase 1 (Homo sapiens, UniProt Q02750); assay: Inhibition of MEK1
[18] = target: Hepatocyte growth factor receptor (Homo sapiens, UniProt P08581); assay: Inhibition of MET
[19] = target: Platelet-derived growth factor receptor alpha (Homo sapiens, UniProt P16234); assay: Inhibition of PDGFRalpha
[20] = target: Platelet-derived growth factor receptor beta (Homo sapiens, UniProt P09619); assay: Inhibition of PDGFRbeta
[21] = target: Tyrosine-protein kinase SYK (Homo sapiens, UniProt P43405); assay: Inhibition of Syk
[22] = target: Serine/threonine-protein kinase pim-1 (Homo sapiens, UniProt P11309); assay: Inhibition of PIM1
[23] = Cytotoxicity against human MDA-MB-175 cells expressing Src, Ret and low HER-2 after 72 hrs by SRB assay; format: functional, cell-based
Outline: (§1)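 Culture conditions: MDA-MB-361 and MDA-MB-453 grown in L-15 without CO2. NCI-N87, NCI-H1781 and NCI-H1975 grown in RPMI with 1 mM sodium pyruvate under 5% CO2. JIMT-1 grown in DMEM (4.5 g/L glucose) under 5% CO2. MDA-MB-175 grown in L-15 without CO2. All media contained 10% FBS and 1% penicillin-streptomycin, 37 °C. Growth inhibition/GI50 read-out was run per a cited earlier protocol.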

MDA-MB-361 = assay: Cytotoxicity against ER activated human MDA-MB-361 cells expressing Her-2, Src and PIK3CA mutant after 72 hrs by SRB assay; format: functional, cell-based; conditions: MDA-MB-361, 72 h; outline: as §1
MDA-MB-453 = assay: Cytotoxicity against PTEN-deficient human MDA-MB-453 cells expressing HER-2, and PIK3CA mutant after 72 hrs by SRB assay; format: functional, cell-based; conditions: MDA-MB-453, 72 h; outline: as §1
[24] = Cytotoxicity against human JIMT1 cells expressing low HER-2 after 72 hrs by SRB assay; format: functional, cell-based; conditions: JIMT-1, 72 h; outline: as §1
[25] = Cytotoxicity against human NCI-H1781 cells expressing HER-2 G776insV_G/C after 72 hrs by SRB assay; format: functional, cell-based; conditions: NCI-H1781, 72 h; outline: as §1
NCI-N87 = assay: Cytotoxicity against human NCI-N87 cells expressing HER-2 after 72 hrs by SRB assay; format: functional, cell-based; conditions: NCI-N87, 72 h; outline: as §1
NCI-H1975 = assay: Cytotoxicity against human NCI-H1975 cells expressing EGFR L858R/T790M mutant after 72 hrs by SRB assay; format: functional, cell-based; conditions: NCI-H1975, 72 h
Outline: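 NCI-N87, NCI-H1781 and NCI-H1975 grown in RPMI with 1 mM sodium pyruvate under 5% CO2. JIMT-1 grown in DMEM (4.5 g/L glucose) under 5% CO2. All media contained 10% FBS and 1% penicillin-streptomycin, 37 °C. Growth inhibition/GI50 read-out was run per a cited earlier protocol.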

Sequence of Insulin-like growth factor 1 receptor (P08069 31-736 limits assumed): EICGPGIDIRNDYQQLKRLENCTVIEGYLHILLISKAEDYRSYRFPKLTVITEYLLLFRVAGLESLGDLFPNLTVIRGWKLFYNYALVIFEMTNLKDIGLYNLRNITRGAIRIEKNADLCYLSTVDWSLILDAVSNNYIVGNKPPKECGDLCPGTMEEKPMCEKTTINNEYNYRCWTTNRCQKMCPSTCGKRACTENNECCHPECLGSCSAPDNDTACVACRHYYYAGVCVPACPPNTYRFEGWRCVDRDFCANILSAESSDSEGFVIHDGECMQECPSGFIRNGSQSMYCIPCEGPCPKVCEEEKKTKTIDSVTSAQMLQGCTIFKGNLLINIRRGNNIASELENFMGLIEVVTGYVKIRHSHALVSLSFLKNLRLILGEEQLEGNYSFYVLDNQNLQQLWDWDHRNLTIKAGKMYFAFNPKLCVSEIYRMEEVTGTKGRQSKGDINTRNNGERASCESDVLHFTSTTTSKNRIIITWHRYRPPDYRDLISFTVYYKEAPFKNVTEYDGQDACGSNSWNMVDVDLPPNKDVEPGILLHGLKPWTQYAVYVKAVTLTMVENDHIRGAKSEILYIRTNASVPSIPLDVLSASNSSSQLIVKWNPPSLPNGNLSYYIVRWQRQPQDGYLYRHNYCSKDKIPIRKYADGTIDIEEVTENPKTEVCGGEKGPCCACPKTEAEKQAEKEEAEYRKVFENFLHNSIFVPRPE
Sequence of Insulin-like growth factor 1 receptor (P08069 741-1367 limits assumed): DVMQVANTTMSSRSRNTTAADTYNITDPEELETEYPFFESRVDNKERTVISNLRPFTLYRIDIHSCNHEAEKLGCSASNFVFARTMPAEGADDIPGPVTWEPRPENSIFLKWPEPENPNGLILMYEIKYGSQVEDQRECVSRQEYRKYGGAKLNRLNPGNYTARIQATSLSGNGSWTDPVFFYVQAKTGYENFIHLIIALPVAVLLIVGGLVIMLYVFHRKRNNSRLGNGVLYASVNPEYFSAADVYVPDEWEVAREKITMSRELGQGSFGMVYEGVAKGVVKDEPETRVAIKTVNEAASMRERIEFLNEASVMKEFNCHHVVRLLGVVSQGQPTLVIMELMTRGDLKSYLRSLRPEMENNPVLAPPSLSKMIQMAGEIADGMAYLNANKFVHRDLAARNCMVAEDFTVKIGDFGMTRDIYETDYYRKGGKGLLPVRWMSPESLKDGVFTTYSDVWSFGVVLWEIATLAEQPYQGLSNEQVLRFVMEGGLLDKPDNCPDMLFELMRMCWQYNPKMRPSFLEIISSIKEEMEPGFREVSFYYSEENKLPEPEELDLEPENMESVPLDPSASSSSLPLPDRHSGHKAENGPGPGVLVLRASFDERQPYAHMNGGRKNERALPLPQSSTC
Sequence of Insulin receptor (P06213 28-758 limits assumed): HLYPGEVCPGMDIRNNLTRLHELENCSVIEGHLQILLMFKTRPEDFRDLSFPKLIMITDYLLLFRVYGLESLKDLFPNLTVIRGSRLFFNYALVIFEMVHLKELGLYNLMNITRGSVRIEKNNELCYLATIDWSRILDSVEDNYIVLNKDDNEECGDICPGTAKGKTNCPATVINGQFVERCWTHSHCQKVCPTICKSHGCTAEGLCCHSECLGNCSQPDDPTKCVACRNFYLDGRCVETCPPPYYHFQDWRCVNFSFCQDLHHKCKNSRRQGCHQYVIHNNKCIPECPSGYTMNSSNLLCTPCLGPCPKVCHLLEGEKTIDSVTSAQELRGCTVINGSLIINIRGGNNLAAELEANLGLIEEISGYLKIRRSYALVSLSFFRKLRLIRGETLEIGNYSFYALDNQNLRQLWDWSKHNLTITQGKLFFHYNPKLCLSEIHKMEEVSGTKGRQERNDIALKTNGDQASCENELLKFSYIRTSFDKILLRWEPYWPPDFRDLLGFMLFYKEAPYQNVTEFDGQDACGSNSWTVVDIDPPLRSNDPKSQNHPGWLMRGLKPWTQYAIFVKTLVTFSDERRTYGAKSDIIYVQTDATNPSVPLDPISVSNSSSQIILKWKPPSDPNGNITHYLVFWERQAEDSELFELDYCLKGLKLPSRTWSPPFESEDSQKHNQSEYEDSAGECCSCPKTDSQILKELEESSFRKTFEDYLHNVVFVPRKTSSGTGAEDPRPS
Sequence of Insulin receptor (P06213 763-1382 limits assumed): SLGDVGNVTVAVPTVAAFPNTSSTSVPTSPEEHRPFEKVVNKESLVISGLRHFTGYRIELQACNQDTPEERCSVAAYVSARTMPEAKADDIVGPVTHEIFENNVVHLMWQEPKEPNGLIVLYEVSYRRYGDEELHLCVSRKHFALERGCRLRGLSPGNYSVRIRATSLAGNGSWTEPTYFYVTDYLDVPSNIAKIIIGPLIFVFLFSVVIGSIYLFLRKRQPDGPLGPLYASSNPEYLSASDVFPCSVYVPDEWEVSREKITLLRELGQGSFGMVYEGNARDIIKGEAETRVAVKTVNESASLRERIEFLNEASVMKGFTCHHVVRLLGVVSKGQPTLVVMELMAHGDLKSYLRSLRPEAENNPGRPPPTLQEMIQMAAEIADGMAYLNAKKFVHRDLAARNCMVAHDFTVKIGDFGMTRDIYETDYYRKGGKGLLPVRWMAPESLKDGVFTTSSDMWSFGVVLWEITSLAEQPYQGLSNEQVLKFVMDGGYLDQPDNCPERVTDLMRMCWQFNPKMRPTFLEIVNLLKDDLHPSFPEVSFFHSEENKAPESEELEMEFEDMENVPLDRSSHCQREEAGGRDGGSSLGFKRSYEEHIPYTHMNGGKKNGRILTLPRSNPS
Sequence of Tyrosine-protein kinase ABL1 (P00519 whole entry): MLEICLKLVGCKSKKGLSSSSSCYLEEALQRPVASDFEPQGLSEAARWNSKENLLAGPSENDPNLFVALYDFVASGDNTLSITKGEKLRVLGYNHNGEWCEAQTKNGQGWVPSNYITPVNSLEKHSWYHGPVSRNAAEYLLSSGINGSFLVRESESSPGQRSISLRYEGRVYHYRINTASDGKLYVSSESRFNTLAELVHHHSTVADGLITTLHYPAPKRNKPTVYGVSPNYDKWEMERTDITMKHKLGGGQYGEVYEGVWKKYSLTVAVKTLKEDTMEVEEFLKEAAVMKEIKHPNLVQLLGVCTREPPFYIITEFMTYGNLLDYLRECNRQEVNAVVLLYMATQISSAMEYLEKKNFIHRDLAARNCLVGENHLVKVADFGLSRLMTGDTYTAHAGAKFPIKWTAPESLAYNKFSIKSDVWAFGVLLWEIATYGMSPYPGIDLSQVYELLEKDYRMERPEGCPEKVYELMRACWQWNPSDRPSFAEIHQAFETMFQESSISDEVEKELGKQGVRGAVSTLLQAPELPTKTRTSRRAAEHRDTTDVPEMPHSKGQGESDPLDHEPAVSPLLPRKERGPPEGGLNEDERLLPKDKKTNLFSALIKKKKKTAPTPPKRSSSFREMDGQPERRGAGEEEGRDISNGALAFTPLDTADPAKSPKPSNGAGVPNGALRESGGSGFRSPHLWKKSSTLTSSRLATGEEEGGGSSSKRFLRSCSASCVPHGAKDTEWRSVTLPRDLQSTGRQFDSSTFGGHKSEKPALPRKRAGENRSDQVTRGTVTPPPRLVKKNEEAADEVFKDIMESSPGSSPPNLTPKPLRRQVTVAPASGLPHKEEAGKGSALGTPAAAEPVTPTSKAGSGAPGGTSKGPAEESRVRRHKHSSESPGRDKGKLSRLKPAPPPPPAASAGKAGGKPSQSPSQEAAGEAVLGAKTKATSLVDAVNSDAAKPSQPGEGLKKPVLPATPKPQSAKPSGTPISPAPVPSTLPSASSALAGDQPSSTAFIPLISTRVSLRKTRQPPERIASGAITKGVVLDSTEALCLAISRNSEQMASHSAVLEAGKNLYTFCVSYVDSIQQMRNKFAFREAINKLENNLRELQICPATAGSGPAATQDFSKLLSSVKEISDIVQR
Sequence of Dual specificity mitogen-activated protein kinase kinase 1 (Q02750 whole entry): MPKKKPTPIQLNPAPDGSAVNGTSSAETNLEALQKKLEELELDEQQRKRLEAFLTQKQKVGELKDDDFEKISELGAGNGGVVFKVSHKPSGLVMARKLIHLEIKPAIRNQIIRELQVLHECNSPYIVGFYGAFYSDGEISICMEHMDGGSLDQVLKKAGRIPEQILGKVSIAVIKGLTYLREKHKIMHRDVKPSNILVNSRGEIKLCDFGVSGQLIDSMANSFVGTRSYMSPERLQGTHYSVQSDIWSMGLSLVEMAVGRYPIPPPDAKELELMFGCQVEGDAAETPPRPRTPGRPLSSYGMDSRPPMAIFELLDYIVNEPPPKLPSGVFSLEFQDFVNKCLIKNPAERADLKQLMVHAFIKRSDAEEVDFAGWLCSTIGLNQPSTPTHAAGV
Sequence of Aurora kinase A (O14965 whole entry): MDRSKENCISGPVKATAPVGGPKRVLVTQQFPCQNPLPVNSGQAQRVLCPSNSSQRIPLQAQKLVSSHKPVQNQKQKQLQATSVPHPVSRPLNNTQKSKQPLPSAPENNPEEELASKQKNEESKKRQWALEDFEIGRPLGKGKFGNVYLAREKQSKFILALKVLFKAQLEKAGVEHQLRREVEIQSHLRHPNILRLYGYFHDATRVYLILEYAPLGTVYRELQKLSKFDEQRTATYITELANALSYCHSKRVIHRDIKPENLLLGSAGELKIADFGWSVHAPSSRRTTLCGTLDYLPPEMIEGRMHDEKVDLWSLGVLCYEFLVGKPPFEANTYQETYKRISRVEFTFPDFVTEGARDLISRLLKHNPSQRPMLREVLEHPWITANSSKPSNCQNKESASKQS
Sequence of Serine/threonine-protein kinase pim-1 (P11309 whole entry): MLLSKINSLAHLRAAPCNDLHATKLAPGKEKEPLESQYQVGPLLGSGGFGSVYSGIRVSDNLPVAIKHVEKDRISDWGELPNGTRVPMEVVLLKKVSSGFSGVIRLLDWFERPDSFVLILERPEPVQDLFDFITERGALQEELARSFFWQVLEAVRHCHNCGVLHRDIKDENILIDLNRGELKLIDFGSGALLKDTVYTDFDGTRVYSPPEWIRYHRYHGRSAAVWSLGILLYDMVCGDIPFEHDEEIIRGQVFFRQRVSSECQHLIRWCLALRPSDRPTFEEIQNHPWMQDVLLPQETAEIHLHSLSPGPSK

half-life at 5 µM [1]: 25 min
half-life at 5 µM [2]: 23 min
half-life at 5 µM [3]: 46 min
half-life at 5 µM [4]: 17 min
IC50 [5]: 22.4 nM
IC50 [6]: 4 nM
IC50 [7]: > 3000 nM
IC50 [8]: > 3000 nM
IC50 (Aurora kinase A): > 3000 nM
IC50 [9]: > 3000 nM
IC50 [10]: > 3000 nM
IC50 (Focal adhesion kinase 1): > 3000 nM
IC50 [11]: > 3000 nM
IC50 [12]: > 3000 nM
IC50 [13]: > 3000 nM
IC50 [14]: > 3000 nM
IC50 (Insulin receptor): > 3000 nM
IC50 [15]: > 3000 nM
IC50 [16]: > 3000 nM
IC50 [17]: > 3000 nM
IC50 [18]: > 3000 nM
IC50 [19]: > 3000 nM
IC50 [20]: > 3000 nM
IC50 [21]: > 3000 nM
IC50 [22]: > 3000 nM
SMILES: C=CC(=O)NCc1coc(-c2c(N)ncnc2Nc2ccc(OCc3ccccn3)c(Cl)c2)n1
IC50 (SK-BR-3): 0.7 nM
IC50 [23]: 1.6 nM
IC50 (MDA-MB-361): 562 nM
IC50 (MDA-MB-453): 5 nM
IC50 [24]: 1880 nM
IC50 [25]: 22 nM

SMILES: CS(=O)(=O)CCNCc1ccc(-c2ccc3ncnc(Nc4ccc(OCc5cccc(F)c5)c(Cl)c4)c3c2)o1 [LAPATINIB]
IC50 [23]: 44.4 nM
IC50 (MDA-MB-361): 1030 nM
IC50 (MDA-MB-453): 555 nM
IC50 [24]: > 10000 nM
IC50 (NCI-N87): 36 nM
IC50 [25]: 3050 nM
IC50 (NCI-H1975): > 1000 nM
